In ChEMBL document CHEMBL1157613, “Salicylic acid based small molecule inhibitor for the oncogenic Src homology-2 domain containing protein tyrosine phosphatase-2 (SHP2)” (J Med Chem, 2010):
Active and inactive are the calls of the source. The rule behind the calls is not given here.

Biological target: T1, Tyrosine-protein phosphatase non-receptor type 11 (Homo sapiens, UniProt Q06124)
T1 sequence (Q06124 whole entry): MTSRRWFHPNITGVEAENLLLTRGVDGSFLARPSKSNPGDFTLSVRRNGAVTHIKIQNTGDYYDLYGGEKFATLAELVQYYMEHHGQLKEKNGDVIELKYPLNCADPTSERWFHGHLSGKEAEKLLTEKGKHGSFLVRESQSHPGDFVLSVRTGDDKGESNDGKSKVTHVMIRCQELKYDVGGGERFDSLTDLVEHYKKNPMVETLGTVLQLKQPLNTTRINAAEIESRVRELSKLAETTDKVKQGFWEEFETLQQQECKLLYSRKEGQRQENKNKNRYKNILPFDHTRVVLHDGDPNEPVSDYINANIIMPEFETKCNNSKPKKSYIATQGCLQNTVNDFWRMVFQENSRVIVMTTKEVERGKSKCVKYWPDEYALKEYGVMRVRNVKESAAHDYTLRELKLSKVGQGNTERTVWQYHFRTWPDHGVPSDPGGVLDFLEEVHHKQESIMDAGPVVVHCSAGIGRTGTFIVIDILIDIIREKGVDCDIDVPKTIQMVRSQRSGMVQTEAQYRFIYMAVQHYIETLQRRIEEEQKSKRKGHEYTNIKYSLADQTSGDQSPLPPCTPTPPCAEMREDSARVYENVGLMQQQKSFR
Experiment: Inhibition of SHP2 […] expressed in Escherichia coli BL21 (DE3) assessed as inhibition of p-nitrophenyl phosphate hydrolysis at pH 7 by spectrophotometry

SMILES	IC50 [µM]
Cn1c(-c2ccccc2)c(-c2cn(CC(=O)NC3c4ccccc4-c4ccccc43)nn2)c2cc(C(=O)O)c(O)cc21	10.4
Cn1c(-c2ccccc2)c(-c2cn(CC(=O)Nc3nc4ccccc4s3)nn2)c2cc(C(=O)O)c(O)cc21	9.1
Cn1c(-c2ccccc2)c(-c2cn(CCCCC(=O)N3c4ccccc4Sc4ccccc43)nn2)c2cc(C(=O)O)c(O)cc21	8
Cn1c(-c2ccccc2)c(-c2cn(CC(=O)Nc3ccc(N4CCOCC4)cc3)nn2)c2cc(C(=O)O)c(O)cc21	7.8
C#Cc1c(-c2ccccc2)n(C)c2cc(O)c(C(=O)O)cc12	212
Cn1c(-c2ccccc2)c(-c2cn(CCC(=O)Nc3ccccc3)nn2)c2cc(C(=O)O)c(O)cc21	86
Cn1c(-c2ccccc2)c(-c2cn(CC(=O)Nc3ccc(-c4ccccc4)cc3)nn2)c2cc(C(=O)O)c(O)cc21	9.3
Cn1c(-c2ccccc2)c(-c2cn(CCCC(=O)Nc3ccc(-c4ccccc4)cc3)nn2)c2cc(C(=O)O)c(O)cc21	12

Biological target: T2, Tyrosine-protein phosphatase non-receptor type 11 (Homo sapiens) (UniProt Q06124)
T2 sequence (whole entry): T1 sequence (Q06124 whole entry)
Experiment: Inhibition of SHP2-dependent ERK1/2 activation in EGF-stimulated HEK293 cells assessed as phosphorylated ERK1/2 level at 20 uM treated for 3 hrs before EGF challenge measured after 60 mins of EGF stimulation by immunoblot analysis
Format: cell-based
Summary of the method: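 HEK293 cells in DMEM with 10% FCS, 4 × 10^5 per well, grown 24 h. They were serum-deprived 16 h, given vehicle or compound at 0-20 μM for 3 h, then stimulated with EGF 2 ng/mL for 60 min. Lysates (30 μg) were run on 10% SDS-PAGE and immunoblotted for phospho-ERK1/2, normalised to total ERK1/2.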

SMILES	inhibition
Cn1c(-c2ccccc2)c(-c2cn(CCC(=O)Nc3ccccc3)nn2)c2cc(C(=O)O)c(O)cc21	inactive
